Reference: ChEMBL document CHEMBL2010740, “Synthesis and evaluation of 2-amido-3-carboxamide thiophene CB₂ receptor agonists for pain management” (Bioorg Med Chem Lett, 2012)

Assays:
Cannabinoid receptor 1 [1] = molecular target: T1, Cannabinoid receptor 1 (Homo sapiens, UniProt P21554); test: Displacement of [3H]CP-55940 from human recombinant CB1 receptor expressed in CHO cells after 90 mins; format: cell-based
In short: (§1)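 Competitive binding: [³H]CP-55,940 displaced from membranes of HEK 293 cells stably transfected with human or rat CB₂, or CHO cells stably transfected with human or rat CB₁. Reported as pKi. Determinations >2 (duplicate of duplicate).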

Cannabinoid receptor 2 [2] = molecular target: T2, Cannabinoid receptor 2 (Rattus norvegicus, UniProt Q9QZN9); test: Displacement of [3H]CP-55940 from rat recombinant CB2 receptor expressed in HEK293 cells after 90 mins; format: cell-based; in short: as §1
T2 sequence (Q9QZN9 whole entry): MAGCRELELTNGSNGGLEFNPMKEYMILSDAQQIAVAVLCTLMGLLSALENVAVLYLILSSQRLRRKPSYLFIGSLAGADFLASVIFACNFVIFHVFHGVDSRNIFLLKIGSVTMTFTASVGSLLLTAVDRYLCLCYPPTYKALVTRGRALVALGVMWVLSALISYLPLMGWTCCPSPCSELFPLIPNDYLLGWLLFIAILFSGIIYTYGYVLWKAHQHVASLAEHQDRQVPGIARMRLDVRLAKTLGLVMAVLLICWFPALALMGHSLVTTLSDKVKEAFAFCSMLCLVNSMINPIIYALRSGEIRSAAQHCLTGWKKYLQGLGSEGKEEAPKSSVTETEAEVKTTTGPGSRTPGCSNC

Cannabinoid receptor 2 [3] = molecular target: T3, Cannabinoid receptor 2 (Homo sapiens, UniProt P34972); test: Displacement of [3H]CP-55940 from human recombinant CB2 receptor expressed in HEK293 cells after 90 mins; format: cell-based; in short: as §1
T3 sequence (P34972 whole entry): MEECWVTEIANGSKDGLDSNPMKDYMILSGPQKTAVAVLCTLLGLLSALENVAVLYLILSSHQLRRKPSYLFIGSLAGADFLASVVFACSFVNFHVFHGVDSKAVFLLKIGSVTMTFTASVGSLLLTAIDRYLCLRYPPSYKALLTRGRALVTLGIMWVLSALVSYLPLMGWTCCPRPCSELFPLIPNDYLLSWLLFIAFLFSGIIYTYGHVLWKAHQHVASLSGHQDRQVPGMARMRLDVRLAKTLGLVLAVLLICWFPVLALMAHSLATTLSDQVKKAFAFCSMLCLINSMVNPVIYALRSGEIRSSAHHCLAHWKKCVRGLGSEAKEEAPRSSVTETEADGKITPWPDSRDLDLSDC

Rattus norvegicus = test: Neurotoxicity in rat assessed as decrease in spontaneous locomotory activity at 1 umol/kg, ip after 30 mins; format: toxicity, organism-based; parameters: scale not given: the % may be the effect or the level left; conditions: in vivo, 0.5 h
In short: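 Given intraperitoneally 30 min before testing; horizontal locomotor activity was recorded and compared across doses.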

[4] = molecular target: T4, Cannabinoid receptor 2 (Rattus norvegicus) (UniProt Q9QZN9); test: Agonist activity at rat recombinant CB2 receptor expressed in HEK293 cells assessed as inhibition of forskolin-induced cAMP production after 20 mins by ELISA relative to CP55940; format: functional, cell-based
T4 sequence (whole entry): T2 sequence (Q9QZN9 whole entry)
In short: (§2)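 cAMP assay in HEK 293 cells stably expressing the relevant CB receptor, with a fixed concentration of forskolin. cAMP was quantified by ELISA. Activation is given as percent of the CP-55,940 control response.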

Cannabinoid receptor 2 [5] = molecular target: T2, Cannabinoid receptor 2; test: Agonist activity at rat recombinant CB2 receptor expressed in HEK293 cells assessed as inhibition of forskolin-induced cAMP production after 20 mins by ELISA; format: functional, cell-based; in short: as §2
Cannabinoid receptor 1 [6] = molecular target: T1, Cannabinoid receptor 1; test: Agonist activity at human recombinant CB1 receptor expressed in HEK293 cells assessed as inhibition of forskolin-induced cAMP production after 20 mins by ELISA; format: functional, cell-based; in short: as §2
Cannabinoid receptor 1 [7] = molecular target: T5, Cannabinoid receptor 1 (Rattus norvegicus, UniProt P20272); test: Displacement of [3H]CP-55940 from rat recombinant CB1 receptor expressed in CHO cells after 90 mins; format: cell-based; in short: as §1
T5 sequence (P20272 whole entry): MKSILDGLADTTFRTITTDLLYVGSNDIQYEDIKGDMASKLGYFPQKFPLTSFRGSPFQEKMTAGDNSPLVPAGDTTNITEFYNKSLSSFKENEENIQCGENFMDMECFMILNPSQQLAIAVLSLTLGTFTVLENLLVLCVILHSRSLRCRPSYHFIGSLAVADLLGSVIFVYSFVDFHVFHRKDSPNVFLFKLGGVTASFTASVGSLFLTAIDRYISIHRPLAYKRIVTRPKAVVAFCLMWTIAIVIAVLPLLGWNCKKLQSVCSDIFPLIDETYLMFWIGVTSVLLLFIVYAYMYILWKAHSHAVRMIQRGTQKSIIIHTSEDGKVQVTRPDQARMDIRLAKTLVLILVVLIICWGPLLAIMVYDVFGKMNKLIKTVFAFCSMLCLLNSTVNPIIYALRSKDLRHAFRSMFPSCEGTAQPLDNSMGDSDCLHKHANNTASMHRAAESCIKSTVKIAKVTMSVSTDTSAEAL

Cannabinoid receptor 2 [8] = molecular target: T3, Cannabinoid receptor 2; test: Agonist activity at human recombinant CB2 receptor expressed in HEK293 cells co-expressing chimeric Gaq/o protein by FLIPR assay; format: functional, cell-based
In short: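 FLIPR functional assay in HEK 293 cells stably co-expressing chimeric Gαq/o protein and the CB receptor. Net peak evoked response was compared with the peak response to CP-55,940.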

Cannabinoid receptor 2 [9] = molecular target: T3, Cannabinoid receptor 2; test: Agonist activity at human recombinant CB2 receptor expressed in HEK293 cells assessed as inhibition of forskolin-induced cAMP production after 20 mins by ELISA; format: functional, cell-based; in short: as §2
Cannabinoid receptor 1 [10] = molecular target: T5, Cannabinoid receptor 1; test: Agonist activity at rat recombinant CB1 receptor expressed in HEK293 cells assessed as inhibition of forskolin-induced cAMP production after 20 mins by ELISA; format: functional, cell-based; in short: as §2
[11] = Plasma protein binding in rat; format: ADME, cell-free; conditions: read-out: PPB (converted)
[12] = Plasma protein binding in human; format: ADME, cell-free; conditions: read-out: PPB (converted)

T1 sequence (P21554 whole entry): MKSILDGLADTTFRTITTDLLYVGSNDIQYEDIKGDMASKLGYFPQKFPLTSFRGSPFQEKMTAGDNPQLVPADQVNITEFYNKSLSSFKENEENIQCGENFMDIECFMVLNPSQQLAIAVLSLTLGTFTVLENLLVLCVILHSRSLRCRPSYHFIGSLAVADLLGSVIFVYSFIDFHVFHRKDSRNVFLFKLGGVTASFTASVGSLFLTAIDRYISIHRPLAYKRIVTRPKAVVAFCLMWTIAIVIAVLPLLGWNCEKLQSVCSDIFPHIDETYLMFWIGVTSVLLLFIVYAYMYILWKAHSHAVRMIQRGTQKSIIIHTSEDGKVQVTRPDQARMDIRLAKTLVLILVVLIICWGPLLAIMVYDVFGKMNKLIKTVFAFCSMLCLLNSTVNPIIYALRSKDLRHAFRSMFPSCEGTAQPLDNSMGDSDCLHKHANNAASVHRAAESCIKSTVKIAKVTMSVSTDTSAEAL

Row | Compound | Ki (Cannabinoid receptor 1 [1]) [nM] | Ki (Cannabinoid receptor 2 [2]) [nM] | Ki (Cannabinoid receptor 2 [3]) [nM] | Activity (Rattus norvegicus) [%] | Imax [4] [%] | IC50 (Cannabinoid receptor 2 [5]) [nM] | IC50 (Cannabinoid receptor 1 [6]) [nM] | Ki (Cannabinoid receptor 1 [7]) [nM] | IC50 (Cannabinoid receptor 2 [8]) [nM] | IC50 (Cannabinoid receptor 2 [9]) [nM] | IC50 (Cannabinoid receptor 1 [10]) [nM] | fraction unbound [11] | fraction unbound [12]
1 | CCNC(=O)c1c(NC(=O)C23CC4CC(CC2C4)C3)sc2c1CCOC2 | > 10000 | 295 | 214 | – | – | – | – | – | – | – | – | – | –
2 | O=C(CCCN1CCC(O)(c2ccc(Cl)cc2)CC1)c1ccc(F)cc1 [HALOPERIDOL] | – | – | – | 68 | – | – | – | – | – | – | – | – | –
3 | O=C(c1c(NC(=O)C23CC4CC(CC2C4)C3)sc2c1CCOC2)N1CC(F)(F)C1 | 3390 | 46.8 | 5.62 | – | 53 | 9.55 | 550 | 66.1 | 5.62 | 0.2 | 229 | – | –
4 | CCCNC(=O)c1c(NC(=O)C23CC4CC(CC(C4)O2)C3)sc2c1CCOC2 | > 10000 | 490 | 257 | – | – | – | – | – | – | – | – | – | –
5 | CCCNC(=O)c1c(NC(=O)C23CC4CC(CC2C4)C3)sc2c1CCNC2 | – | – | > 1000 | – | – | – | – | – | – | – | – | < 0.01 | < 0.01
6 | CCCNC(=O)c1c(NC(=O)C23CC4CC(CC(C4)C2)C3)sc2c1CCOC2 | > 10000 | 20 | 33.9 | – | – | > 10000 | – | 525 | 42.7 | 11.2 | – | < 0.01 | < 0.01
7 | O=C(c1c(NC(=O)C23CC4CC(CC2C4)C3)sc2c1CCOC2)N1CCOCC1 | > 10000 | > 10000 | 91.2 | – | – | – | – | > 10000 | – | – | – | – | –
